ChEMBL document CHEMBL4689842, “EUbOPEN Chemogenomics Library wave 1” (2021)

System: Fibroblast
Assay: Multiplex assay against human fibroblast
Assay type: toxicity, cell-based
In short: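 With compound added, live cells were imaged on a CQ1 microscope at 37°C and 5% CO2; staining with Hoechst33342, BioTracker Green Microtubule Cytoskeleton Dye, MitoTracker Red and Annexin V Alexa Fluor 680 had been done at seeding. The CellPathfinder machine-learning gating scheme split cells into Hoechst high-intensity objects or normal cells, normal cells into healthy, pyknosed or fragmented nuclei, and pyknosed cells into mitotic or apoptotic. The tubulin, mitochondrial-mass and membrane-permeability phenotypes are per cents of healthy-nucleus cells.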

[1] = 12 h, 1 µM, compound concentration 1 uM, replicate 1
[2] = 12 h, 1 µM, compound concentration 1 uM, replicate 2
[3] = 12 h, 10 µM, compound concentration 10 uM, replicate 1
[4] = 12 h, 10 µM, compound concentration 10 uM, replicate 2
[5] = 24 h, 1 µM, compound concentration 1 uM, replicate 1
[6] = 24 h, 1 µM, compound concentration 1 uM, replicate 2
[7] = 24 h, 10 µM, compound concentration 10 uM, replicate 1
[8] = 24 h, 10 µM, compound concentration 10 uM, replicate 2
[9] = 48 h, 1 µM, compound concentration 1 uM, replicate 1
[10] = 48 h, 1 µM, compound concentration 1 uM, replicate 2
[11] = 48 h, 10 µM, compound concentration 10 uM, replicate 1
[12] = 48 h, 10 µM, compound concentration 10 uM, replicate 2

Cc1c[nH]c2nccc(Oc3c(F)cc(Nc4cc(Cl)nc(N)n4)cc3F)c12 [BAY-549]
Population Apoptotic (%) [1]: 54%
Population Fragmented Nuclei (%) [1]: 25%
Population Healthy Nuclei (%) [1]: 41%
Population Hoechst High Intensity Objects (%) [1]: 12%
Population Membrane Permeable-Phenotype (%) [1]: 32%
Population Mitochondria Different-Phenotype (%) [1]: 3%
Population Mitotic Cells (%) [1]: 46%
Population Normal (%) [1]: 87%
Population Pyknosed Nuclei (%) [1]: 33%
Population Tubulin-Different-Phenotype (%) [1]: 38%
Total Cell Count [1]: 172
Population Apoptotic (%) [2]: 44%
Population Fragmented Nuclei (%) [2]: 12%
Population Healthy Nuclei (%) [2]: 73%
Population Hoechst High Intensity Objects (%) [2]: 5%
Population Membrane Permeable-Phenotype (%) [2]: 4%
Population Mitochondria Different-Phenotype (%) [2]: 6%
Population Mitotic Cells (%) [2]: 55%
Population Normal (%) [2]: 94%
Population Pyknosed Nuclei (%) [2]: 14%
Population Tubulin-Different-Phenotype (%) [2]: 12%
Total Cell Count [2]: 68
Population Apoptotic (%) [3]: 66%
Population Fragmented Nuclei (%) [3]: 23%
Population Healthy Nuclei (%) [3]: 31%
Population Hoechst High Intensity Objects (%) [3]: 10%
Population Membrane Permeable-Phenotype (%) [3]: 21%
Population Mitochondria Different-Phenotype (%) [3]: 0%
Population Mitotic Cells (%) [3]: 33%
Population Normal (%) [3]: 90%
Population Pyknosed Nuclei (%) [3]: 45%
Population Tubulin-Different-Phenotype (%) [3]: 21%
Total Cell Count [3]: 130
Population Apoptotic (%) [4]: 40%
Population Fragmented Nuclei (%) [4]: 17%
Population Healthy Nuclei (%) [4]: 65%
Population Hoechst High Intensity Objects (%) [4]: 6%
Population Membrane Permeable-Phenotype (%) [4]: 7%
Population Mitochondria Different-Phenotype (%) [4]: 10%
Population Mitotic Cells (%) [4]: 60%
Population Normal (%) [4]: 93%
Population Pyknosed Nuclei (%) [4]: 17%
Population Tubulin-Different-Phenotype (%) [4]: 10%
Total Cell Count [4]: 62
Population Apoptotic (%) [5]: 50%
Population Fragmented Nuclei (%) [5]: 32%
Population Healthy Nuclei (%) [5]: 40%
Population Hoechst High Intensity Objects (%) [5]: 10%
Population Membrane Permeable-Phenotype (%) [5]: 26%
Population Mitochondria Different-Phenotype (%) [5]: 9%
Population Mitotic Cells (%) [5]: 50%
Population Normal (%) [5]: 89%
Population Pyknosed Nuclei (%) [5]: 27%
Population Tubulin-Different-Phenotype (%) [5]: 34%
Total Cell Count [5]: 170
Population Apoptotic (%) [6]: 46%
Population Fragmented Nuclei (%) [6]: 8%
Population Healthy Nuclei (%) [6]: 71%
Population Hoechst High Intensity Objects (%) [6]: 3%
Population Membrane Permeable-Phenotype (%) [6]: 5%
Population Mitochondria Different-Phenotype (%) [6]: 7%
Population Mitotic Cells (%) [6]: 53%
Population Normal (%) [6]: 96%
Population Pyknosed Nuclei (%) [6]: 20%
Population Tubulin-Different-Phenotype (%) [6]: 18%
Total Cell Count [6]: 77
Population Apoptotic (%) [7]: 70%
Population Fragmented Nuclei (%) [7]: 44%
Population Healthy Nuclei (%) [7]: 30%
Population Hoechst High Intensity Objects (%) [7]: 21%
Population Membrane Permeable-Phenotype (%) [7]: 13%
Population Mitochondria Different-Phenotype (%) [7]: 13%
Population Mitotic Cells (%) [7]: 30%
Population Normal (%) [7]: 78%
Population Pyknosed Nuclei (%) [7]: 25%
Population Tubulin-Different-Phenotype (%) [7]: 33%
Total Cell Count [7]: 152
Population Apoptotic (%) [8]: 71%
Population Fragmented Nuclei (%) [8]: 12%
Population Healthy Nuclei (%) [8]: 62%
Population Hoechst High Intensity Objects (%) [8]: 5%
Population Membrane Permeable-Phenotype (%) [8]: 11%
Population Mitochondria Different-Phenotype (%) [8]: 20%
Population Mitotic Cells (%) [8]: 28%
Population Normal (%) [8]: 94%
Population Tubulin-Different-Phenotype (%) [8]: 20%
Total Cell Count [8]: 59
Population Apoptotic (%) [9]: 66%
Population Fragmented Nuclei (%) [9]: 41%
Population Healthy Nuclei (%) [9]: 46%
Population Hoechst High Intensity Objects (%) [9]: 14%
Population Membrane Permeable-Phenotype (%) [9]: 13%
Population Mitochondria Different-Phenotype (%) [9]: 1%
Population Mitotic Cells (%) [9]: 33%
Population Normal (%) [9]: 85%
Population Pyknosed Nuclei (%) [9]: 12%
Population Tubulin-Different-Phenotype (%) [9]: 19%
Total Cell Count [9]: 170
Population Apoptotic (%) [10]: 100%
Population Fragmented Nuclei (%) [10]: 26%
Population Healthy Nuclei (%) [10]: 72%
Population Hoechst High Intensity Objects (%) [10]: 11%
Population Membrane Permeable-Phenotype (%) [10]: 10%
Population Mitotic Cells (%) [10]: 0%
Population Normal (%) [10]: 88%
Population Pyknosed Nuclei (%) [10]: 0%
Population Tubulin-Different-Phenotype (%) [10]: 5%
Total Cell Count [10]: 184
Population Apoptotic (%) [11]: 80%
Population Fragmented Nuclei (%) [11]: 56%
Population Healthy Nuclei (%) [11]: 29%
Population Hoechst High Intensity Objects (%) [11]: 20%
Population Membrane Permeable-Phenotype (%) [11]: 16%
Population Mitochondria Different-Phenotype (%) [11]: 16%
Population Mitotic Cells (%) [11]: 20%
Population Normal (%) [11]: 79%
Population Pyknosed Nuclei (%) [11]: 13%
Population Tubulin-Different-Phenotype (%) [11]: 23%
Total Cell Count [11]: 180
Population Apoptotic (%) [12]: 57%
Population Fragmented Nuclei (%) [12]: 50%
Population Healthy Nuclei (%) [12]: 45%
Population Hoechst High Intensity Objects (%) [12]: 17%
Population Membrane Permeable-Phenotype (%) [12]: 5%
Population Mitochondria Different-Phenotype (%) [12]: 10%
Population Mitotic Cells (%) [12]: 42%
Population Normal (%) [12]: 82%
Population Pyknosed Nuclei (%) [12]: 3%
Population Tubulin-Different-Phenotype (%) [12]: 6%
Total Cell Count [12]: 239
